High-throughput results from PubChem.
Most compounds without a hit are left out; they make up all but 1.8% or so of the library.
CHRM4 agonist – agonists of human muscarinic M4 receptor (CHRM4); CHO-K1 hM4/Gqi5, Fluo-8 calcium fluorescence; vehicle 0%, full acetylcholine response 100%; activation, % at 3 µM; P08173; hit rate 0.14% among 360,000; AID 624127;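 active means activation above the run mean over all test wells plus 3 SD, cut at about 32% in these data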;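 further: peak over basal fluorescence ratio per well then scaled between controls; 0% = DMSO wells and 100% = acetylcholine at EC100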
Target sequence (P08173 whole entry, looked up): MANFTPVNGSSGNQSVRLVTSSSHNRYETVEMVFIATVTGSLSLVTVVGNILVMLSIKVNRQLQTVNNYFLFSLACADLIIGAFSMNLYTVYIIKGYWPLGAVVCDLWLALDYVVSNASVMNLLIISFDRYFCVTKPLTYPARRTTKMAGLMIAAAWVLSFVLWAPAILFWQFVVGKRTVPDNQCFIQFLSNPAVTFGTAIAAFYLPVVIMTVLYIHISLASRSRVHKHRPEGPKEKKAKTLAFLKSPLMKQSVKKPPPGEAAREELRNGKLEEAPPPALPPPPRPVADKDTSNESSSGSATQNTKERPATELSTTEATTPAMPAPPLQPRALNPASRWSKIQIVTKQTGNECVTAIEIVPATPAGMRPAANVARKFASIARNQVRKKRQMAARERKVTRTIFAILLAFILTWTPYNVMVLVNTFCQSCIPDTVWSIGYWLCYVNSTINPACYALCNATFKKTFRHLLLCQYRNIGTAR
M5 PAM – positive allosteric modulators of human muscarinic M5 receptor; hit rate 0.3% among 360,000; AID 624038; CHO-K1 hM5, Fluo-8 calcium, ACh EC20 PAM; 0% = ACh EC20, 100% = ACh EC100; activation, % at 3 µM; P08912;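 active means activation above the run cutoff, the mean activation of all test compounds plus 3 SD, cut at about 18% in these data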
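system = human M5 receptor in CHO-K1 cells | reagent = EC20 acetylcholine as agonist stimulus | compound dosing = single-point, 3 µM nominal | incubation = Fluo-8 loading 80 min at 37 °C plus 30 min room temperature | detection = Fluo-8 calcium dye fluorescence, kinetic read | benchmarks = low control EC20 acetylcholine (0%), high control EC100 acetylcholine (100%)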
M5 ag – agonists of human muscarinic M5 receptor (CHRM5). activation, % at 3 µM. CHO-K1 hM5 cells, Fluo-8 calcium fluorescence; 0% DMSO wells, 100% maximal acetylcholine response. P08912. hit rate 0.19% among 360,000;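 active means activation above the run's mean over test compounds plus 3 SD, cut at about 23% in these data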;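 further: signal is peak over basal fluorescence ratio across the kinetic read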
CHRM4 PAM – positive allosteric modulators of human muscarinic M4 receptor | P08173 | CHO-K1 hM4/Gqi5, Fluo-8 calcium fluorescence, ACh EC20; 0% = ACh EC20, 100% = maximal ACh | activation, % at 3 µM | hit rate 0.4% among 360,000 | AID 624126;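 active means activation above its plate's cutoff, the mean activation of sample wells plus 3 SD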
CHRM4 antagonist – blocks acetylcholine activation of human M4 receptor; P08173; CHO-hM4 cells, ACh EC80, Fluo-8 calcium fluorescence; inhibition, % at 3 µM; hit rate 0.73% among 360,000; AID 624125;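 active means inhibition above its plate's cutoff, the mean inhibition of sample wells plus 3 SD, cut at about 27% in these data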;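 further: 0% = acetylcholine EC80 with DMSO and 100% = DMSO without agonist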
M5 antag – antagonists of human muscarinic M5 receptor (CHRM5) | P08912 | CHO-hM5 cells, Fluo-8 calcium fluorescence, ACh EC80 | inhibition, % at 3 µM | hit rate 0.59% among 360,000 | AID 624040;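 active means inhibition above a per-plate cutoff, the mean of that plate's test compounds plus 3 SD, cut at about 27% in these data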;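 further: 0% = acetylcholine EC80 with DMSO and 100% = DMSO without agonist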
An asterisk follows results filed as active; + = active, no number; ! = a repeat was not active.

SMILES	CHRM4 agonist	M5 PAM	M5 ag	CHRM4 PAM	CHRM4 antagonist	M5 antag
Cc1cc(O)c(C(C)C)cc1NC(=O)Nc1ccc([N+](=O)[O-])cc1	5	-3	1	1	-7	18
COc1ccc(N=C2C(=O)Nc3ccccc32)cc1	0	0	2	-1	4	3
O=C(CCNC(=O)c1ccco1)NNC(=O)c1ccc(Br)cc1	1	5	-4	23*	-7	-4
COc1ccc(C(=O)Nc2ccc([N+](=O)[O-])cn2)c(OC)c1	1	20*	-1	0	-1	11
O=C(O)CCC(=O)Nc1sc2c(c1C(=O)Nc1ccccc1)CCCCC2	7	10	7	9	40*	17
COc1ccc(-c2ccc3c(c2)S(=O)(=O)c2cccc(C(=O)N4CCN(C5CCCCC5)CC4)c2C3=O)cc1OC	23	-32	6	-8	9	34*
CC(=O)c1c(C)nc2ccc(Br)cc2c1-c1ccccc1	0	-1	-2	7	-9	-4
Cc1cc(C)c2sc(NNC(=O)C3COc4ccccc4O3)nc2c1 (configuration not stated)	0	2	0	16*	-18	-3
CN(C)c1cc[n+](CC(=O)N2c3ccccc3Sc3ccccc32)cc1	0	-10	-15	-26	48*	14
CC(C)C[C@@H]1COc2cccc(N3CCSCC3)c2S(=O)(=O)N1	1	-1	-1	7	-2	-6
Cc1ccc(-c2csc(Nc3ccccn3)n2)cc1	-1	14	10	14*	-14	-4
CC(NC(=O)COC(=O)c1ccc([N+](=O)[O-])s1)c1ccccc1 (configuration not stated)	2	32*	1	12	-1	9
CCN(CC)CCSC(=O)C(c1ccccc1)c1ccccc1	1	-19	-2	-17	96*	99*
O=C(Nc1nccs1)c1cnc2sccn2c1=O	1	-1	0	-2	3	2
O=C1CSC(c2ccccn2)N1c1ccc(Br)cc1 (configuration not stated)	0	3	-13	-22	61*	7
COC(=O)C1(C(=O)OC)C/C=C\CN(S(=O)(=O)c2ccccc2[N+](=O)[O-])CC1	4	1	7	-2	-2	-3
N#Cc1ccc(NC(=O)Nc2ccc(Oc3ccc(NC(=O)Nc4ccc(C#N)cc4)cc3)cc2)cc1	12	-15	3	-2	2	12
CO[C@@]1(NC(=O)C2SC(=C(C(N)=O)C(=O)O)S2)C(=O)N2C(C(=O)O)=C(CSc3nnnn3C)CS[C@@H]21 (some centres not stated)	1	-1	1	-7	43*	-1
C[n+]1c2cc(N)ccc2cc2ccc(N)cc21	94*	-9	44*	-16	27*!	19
CC(C)c1cc(C(=O)Nc2cc(Br)ccc2O)no1	1	-14	-4	-8	4	34*
CCCCc1nnc(NC(=O)C23CC4CC(CC(NC(C)=O)(C4)C2)C3)s1	1	-11	-3	-4	11	33*
O=S(=O)(Nc1cccnc1)c1ccc(Cl)cc1	2	-4	-1	20*	-3	2
CCOC(=O)c1ccc(NC(=O)CSc2nc3ncccc3[nH]2)cc1	5	-8	4	4	-16	7
NC(N)=N/N=C/c1c(Cl)cccc1Cl	13	-15	29*!	-5	-8	-2
Cc1ccc(-c2csc(C(O)c3ccc(F)c(F)c3)n2)cc1C (configuration not stated)	2	-6	1	12	-15	-2
SMILES	CHRM4 agonist	M5 PAM	M5 ag	CHRM4 PAM	CHRM4 antagonist	M5 antag
O=C1CN(c2ccccc2Cl)C(=O)CN1c1ccccc1Cl	0	-2	-3	-4	10	6
NN=C1c2ccccc2C(=O)C1C(=O)C(c1ccccc1)c1ccccc1 (configuration not stated)	13	-24	56*	-8	22	38*
O=C1CCCN1CCCNc1nc(NCc2ccccc2)nc2ccsc12	145*	-22	85*	-15	96*	90*
CCc1c(-c2ccc(Cl)cc2)ncn1Cc1cccc(-c2ccccc2)c1	2	-7	-5	-7	-1	-4
CC(N)c1csc(Nc2cc(Oc3ccccc3)ncn2)n1 (configuration not stated)	2	-3	-2	0	3	2
CCc1nc2ccc(C(=O)NCCN3CCCC3)cn2c1N(C)Cc1ccc(OC)cc1	1	-7	-3	-15	56*	-5
CC(C)c1ccc(-n2c(-c3ccccc3)c[n+]3c2CCc2ccccc2-3)cc1	8	-14	-8	-20	29*	29*
Cc1nnc(SCCn2c(N3CCCC(C)C3)nc3c2c(=O)[nH]c(=O)n3C)s1 (configuration not stated)	1	19*	3	8	16	-15
CC(C)c1ccc(CN2CCC(C)(Oc3ccc(Cl)cc3)C2)cc1 (configuration not stated)	0	-3	-2	0	-3	-4
CC(=O)N1CC2(CC(c3ccccc3C(F)(F)F)=NO2)CN1c1ccc(Cl)cc1 (configuration not stated)	4	-1	0	-6	-8	11
Cc1nc(C)c(C(=O)N2CCCC(C(=O)c3ccc4ccccc4c3)C2)s1 (configuration not stated)	9	-4	1	-7	-5	11
CCOC(=O)c1c(C)nc2sc3c(=O)n(-c4ccc(C)cc4)cnc3c2c1-c1ccc(OC)cc1	0	-6	2	-3	4	4
CCOC(=O)c1c(NC(=O)CSc2nnc(-c3ccco3)o2)sc(C)c1C	1	0	-2	36*	0	2
Cc1ccc(S(=O)(=O)N2C[C@@H](C)[C@]3(C2)[C@H](O)[C@H](OC(=O)Nc2cccs2)C[C@H]2C(=O)N(c4ccccc4)C(=O)[C@H]23)cc1	3	-2	2	0	3	9
Cc1cc(Br)cn2c(Cc3cccc(F)c3)c(-c3ccc(C#N)cc3)nc12	-1	-10	0	5	-12	5
CCCCN1C(=O)C(=O)NC[C@@H]1CC1CCCCC1	1	1	3	7	-15	3
CCc1ccccc1NC(=O)c1onc(C)c1Cl	0	-9	-1	-16	55*	7
